What was measured:
[1] = Drug uptake in human HN-143 cells assessed as increase in drug retention retention at 3 uM in medium with 10% FBS incubated for 5 hrs followed by 40 hrs chase period by inverted fluorescence microscopic analysis; type: ADME, cell-based; conditions: hn-143, 5 h
In short: (§1)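 Five-day co-cultures of HN-143 tumor epithelial cells and HN-166 tumor fibroblasts, both primary head & neck tumor cultures grown on collagen-1 under selective media. PS in 10% FBS medium for 5 h, then 40 h chase without PS. Phase-contrast and fluorescence images taken at 100X with 500 ms exposure; signal normalized to recording time and cell number.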

[2] = Drug uptake in human HN-166 cells assessed as increase in drug retention retention at 3 uM in medium with 10% FBS incubated for 5 hrs followed by 40 hrs chase period by inverted fluorescence microscopic analysis; type: ADME, cell-based; conditions: hn-166, 5 h; in short: as §1
HN-85-1-3 [3] = assay: Photodynamic therapy in human HN-85-1-3 cells assessed as induction of STAT3 cross-linking treated with compound followed by diode laser irradiation at 3 J/cm2 by immunoblot analysis; type: functional, cell-based
In short: (§2)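 Primary HN-85-1-3 tumor epithelial cells loaded with graded PS doses; uptake quantified by fluorescence before light. Dishes irradiated at 37°C with 665 nm diode laser, 6 mW/cm², 3 J/cm² total. Cells lysed in RIPA immediately after light; STAT3 crosslinking and EGFR analysed by SDS-PAGE immunoblot.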

HN-85-1-3 [4] = assay: Photodynamic therapy in human HN-85-1-3 cells assessed as degradation of EGFR treated with compound followed by diode laser irradiation at 3 J/cm2 by immunoblot analysis; type: functional, cell-based; in short: as §2
[5] = Drug uptake in liver of SCID mouse xenografted with human UMUC3 cells at 0.125 micromol/kg, iv pretreated with compound followed by light irradiation at a dose of 135 J/cm2 and 75 mW/cm2 measured after 2 to 24 hrs by IVIS analysis; type: ADME, organism-based; conditions: in vivo, time 2-24 hrs, dose 0.125 µmol/kg
In short: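 Female SCID mice with UMUC3 flank/shoulder tumors, 3 per group. PS in 1% Tween80/5% dextrose given iv at 0.47, 0.25 or 0.125 μmol/kg. Whole-body fluorescence imaging by IVIS at several times after injection; average radiant efficiency measured in tumor, liver and skin.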

UMUC3 [6] = assay: Photodynamic antitumor activity against human UMUC3 cells xenografted in SCID mouse assessed as tumor retention at 0.47 micromol/kg, iv pretreated with compound followed by light irradiation at a dose of 135 J/cm2 and 75 mW/cm2 measured at day 60 post dose relative to control; type: functional; conditions: dose 0.47 µmol/kg; time 60 day
In short: (§3)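 UMUC3-bearing female SCID mice given iv PS in 1% Tween80/5% dextrose. Mice restrained and tumors irradiated at 665 nm, 135 J/cm² over 30 min at 75 mW/cm², at the time of maximal tumor uptake. Tumor regrowth measured daily for 60 days; mice euthanized above 400 mm³. Cure plotted as survival curves and compared by log-rank (Mantel-Cox) test.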

[7] = Photosensitizing activity in human HN-85-1-3 cells assessed as induction of STAT3 cross-linking pretreated with compound followed by diode laser irradiation at 3 J/cm2 by immunoblot analysis (reference value: 0 %); type: functional; in short: as §2
UMUC3 [8] = assay: Photodynamic antitumor activity against human UMUC3 cells xenografted in SCID mouse assessed as tumor retention at 0.25 micromol/kg, iv pretreated with compound followed by light irradiation at a dose of 135 J/cm2 and 75 mW/cm2 measured at day 60 post dose relative to control; type: functional; conditions: dose 0.25 µmol/kg; time 60 day; in short: as §3
[9] = Drug uptake in tumor of SCID mouse xenografted with human FaDu cells at 0.47 to 0.125 micromol/kg, iv pretreated with compound followed by light irradiation at a dose of 135 J/cm2 and 75 mW/cm2 and measured at 24 hrs by IVIS analysis; type: ADME, organism-based, Neoplasm; conditions: in vivo, dose 0.47-0.125 µmol/kg
In short: (§4)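 Female SCID mice bearing FaDu tumors 4–5 mm in diameter, 3 per group. PS in 1% Tween80/5% dextrose given iv at 0.47, 0.25 or 0.125 μmol/kg. IVIS whole-body fluorescence imaged at several time points; average radiant efficiency measured in tumor, liver and skin.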

[10] = Drug uptake in skin of SCID mouse xenografted with FaDu cells at 0.47 to 0.125 micromol/kg, iv pretreated with compound followed by light irradiation at a dose of 135 J/cm2 and 75 mW/cm2 and measured at 24 hrs by IVIS analysis; type: ADME, organism-based, Skin of body; conditions: in vivo, dose 0.47-0.125 µmol/kg; in short: as §4
FaDu [11] = assay: Photodynamic antitumor activity against human FaDu cells xenografted in SCID mouse assessed as cure rate at 0.25 micromol/kg, iv pretreated with compound followed by light irradiation at a dose of 135 J/cm2 and 75 mW/cm2 measured after 60 days post dose relative to control; type: functional; conditions: dose 0.25 µmol/kg; time 60 day
In short: (§5)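 FaDu-bearing female SCID mice (5 per group per experiment) given iv PS at 0.47, 0.25 or 0.125 μmol/kg in Tween80/dextrose. Tumors irradiated 24 h post-injection at 665 nm, 135 J/cm², 75 mW/cm². Tumor growth measured daily for 60 days, with euthanasia above 400 mm³. Cure taken as tumor-free at day 60; survival analysed by log-rank test.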

FaDu [12] = assay: Photodynamic antitumor activity against human FaDu cells xenografted in SCID mouse assessed as cure rate at 0.125 micromol/kg, iv pretreated with compound followed by light irradiation at a dose of 135 J/cm2 and 75 mW/cm2 measured for 60 days post dose relative to control; type: functional; conditions: dose 0.125 µmol/kg; time 60 day; in short: as §5
[13] = Drug uptake in tumor of iv dosed SCID mouse xenografted with UMUC3 cells by fluorescence imaging analysis; conditions: in vivo
[14] = Drug uptake in human FaDu clone 49 cells assessed as increase in drug retention at 1.6 uM in RPMI medium with 10% FBS followed by 48 hrs chase period by inverted fluorescence microscopic analysis

CCC1=C(C)c2cc3[nH]c(cc4nc(c5c6[nH]c(cc1n2)c(C)c6C(=O)C5)[C@@H](CCC(=O)OC)[C@@H]4C)c(C)c3C(C)OCc1cccc(C#Cc2cccc(Nc3ncnc4cc(OCCOC)c(OCCOC)cc34)c2)c1 (some centres undefined)
Drug uptake [1]: Active
Drug uptake [2]: Active
Activity (HN-85-1-3 [3]): Dose-dependent effect
Activity (HN-85-1-3 [4]): Dose-dependent effect
Drug uptake [5]: Active
Activity (UMUC3 [6]): 74%
Activity [7]: 0.5%
Activity (UMUC3 [8]): 50%
Drug uptake [9]: Active
Drug uptake [10]: Active
Activity (FaDu [11]): 80%
Activity (FaDu [12]): 0%
Drug uptake [13]: Active
Drug uptake [14]: Active
